pEC50: −log10 of the molar value.
How the values were obtained:
[1] = system: Human immunodeficiency virus 1; assay: Antiviral activity against HIV1 NL 4-3 expressing wild type reverse transcriptase infected in human PBMC by ELISA; assay type: functional, organism-based; details: Human immunodeficiency virus 1, NL 4-3
Summary of the method: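 Fresh donor PBMCs, HIV- and HBV-seronegative, were stimulated with 4 μg/ml PHA for 48 to 72 h and kept on 20 U/ml rhIL-2. Cells pooled from at least two donors were seeded at 5 × 10^4 per well and infected at MOI ~0.1. Nine compound concentrations were run in triplicate wells for 7 days.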

[2] = system: Human immunodeficiency virus 1; assay: Antiviral activity against HIV1 7303-3 harboring reverse transcriptase 41L/44D/67N/69D/118I/210W/215Y mutant gene infected in human PBMC by ELISA; assay type: functional, organism-based; details: Human immunodeficiency virus 1, 7303-3
Summary of the method: (§1)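 Fresh PBMCs pooled from at least two HIV- and HBV-seronegative donors, stimulated with PHA 4 μg/ml for 48–72 h and kept in rhIL-2 20 U/ml. Seeded at 5 × 10^4 cells/well and infected with RT-mutant HIV-1 clones at MOI ~0.1. Nine compound concentrations, triplicate wells, 7-day incubation. EC50 reported as mean ± SD of one to three independent experiments.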

[3] = system: Human immunodeficiency virus 1; assay: Antiviral activity against HIV1 52534-2 harboring reverse transcriptase 41L//74V/210W/215Y/184V/69SSS mutant gene infected in human PBMC by ELISA; assay type: functional, organism-based; details: Human immunodeficiency virus 1, 52534-2; summary of the method: as §1
[4] = system: Human immunodeficiency virus 1; assay: Antiviral activity against HIV1 71361-1 harboring reverse transcriptase 65R mutant gene infected in human PBMC by ELISA; assay type: functional, organism-based; details: Human immunodeficiency virus 1, 71361-1; summary of the method: as §1
[5] = system: Human immunodeficiency virus 1; assay: Antiviral activity against HIV1 8415-2 harboring reverse transcriptase 65R/184V mutant gene infected in human PBMC by ELISA; assay type: functional, organism-based; details: Human immunodeficiency virus 1, 8415-2; summary of the method: as §1
[6] = system: Human immunodeficiency virus 1; assay: Antiviral activity against HIV1 isolate 056 expressing wild type reverse transcriptase gene by phenosense assay; assay type: functional, organism-based; details: Human immunodeficiency virus 1, isolate 056
Summary of the method: (§2)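 In the PhenoSense recombinant virus assay, virus was tested against increasing drug concentrations. EC50 came from the inhibition curve and was compared with a drug-sensitive reference virus.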

[7] = system: Human immunodeficiency virus 1; assay: Antiviral activity against HIV1 isolate 057 expressing wild type reverse transcriptase gene by phenosense assay; assay type: functional, organism-based; details: Human immunodeficiency virus 1, isolate 057; summary of the method: as §2
[8] = system: Human immunodeficiency virus 1; assay: Antiviral activity against HIV1 isolate 063 harboring reverse transcriptase M41L/D67N/K70R/M184V/L210W/T215Y/K219E mutant gene by phenosense assay; assay type: functional, organism-based; details: Human immunodeficiency virus 1, isolate 063
Summary of the method: (§3)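 Recombinant-virus PhenoSense HIV assay run on a panel of 30 NRTI-resistant HIV-1 mutants and two wild-type viruses. Each virus is tested across increasing drug concentrations to give an inhibition curve and EC50. Fold change is the test recombinant EC50 divided by the EC50 of the drug-sensitive wild-type reference virus.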

[9] = system: Human immunodeficiency virus 1; assay: Antiviral activity against HIV1 isolate 071 harboring reverse transcriptase 65R/S68N/184V mutant gene by phenosense assay; assay type: functional, organism-based; details: Human immunodeficiency virus 1, isolate 071; summary of the method: as §3
[10] = system: Human immunodeficiency virus 1; assay: Antiviral activity against HIV1 isolate 153 harboring reverse transcriptase L74V mutant gene by phenosense assay; assay type: functional, organism-based; details: Human immunodeficiency virus 1, isolate 153; summary of the method: as §3
[11] = system: Human immunodeficiency virus 1; assay: Antiviral activity against HIV1 isolate 157 harboring reverse transcriptase L74V/M184V mutant gene by phenosense assay; assay type: functional, organism-based; details: Human immunodeficiency virus 1, isolate 157; summary of the method: as §3
[12] = system: Human immunodeficiency virus 1; assay: Antiviral activity against HIV1 isolate 160 harboring reverse transcriptase S68G/V75(I/T)/F77L/Y115F/F116Y /Q151M mutant gene by phenosense assay; assay type: functional, organism-based; details: Human immunodeficiency virus 1, isolate 160; summary of the method: as §3
[13] = system: Human immunodeficiency virus 1; assay: Antiviral activity against HIV1 isolate 162 harboring reverse transcriptase A62V/V75I/F77L/Y115F/F116Y/Q151M/M184V mutant gene by phenosense assay; assay type: functional, organism-based; details: Human immunodeficiency virus 1, isolate 162; summary of the method: as §3
[14] = system: Human immunodeficiency virus 1; assay: Antiviral activity against HIV1 isolate 166 harboring reverse transcriptase L74V mutant gene obtained as site-directed mutant of NL4-3 by phenosense assay; assay type: functional, organism-based; details: Human immunodeficiency virus 1, isolate 166; summary of the method: as §3
[15] = system: Human immunodeficiency virus 1; assay: Antiviral activity against HIV1 isolate 180 harboring reverse transcriptase K65R mutant gene obtained as site-directed mutant of NL4-3 by phenosense assay; assay type: functional, organism-based; details: Human immunodeficiency virus 1, isolate 180; summary of the method: as §3
[16] = system: Human immunodeficiency virus 1; assay: Antiviral activity against HIV1 isolate 185 harboring reverse transcriptase T215Y mutant gene by phenosense assay; assay type: functional, organism-based; details: Human immunodeficiency virus 1, isolate 185; summary of the method: as §3
[17] = system: Human immunodeficiency virus 1; assay: Antiviral activity against HIV1 isolate 188 harboring reverse transcriptase T215Y/M184V mutant gene by phenosense assay; assay type: functional, organism-based; details: Human immunodeficiency virus 1, isolate 188; summary of the method: as §3
[18] = system: Human immunodeficiency virus 1; assay: Antiviral activity against HIV1 isolate 201 harboring reverse transcriptase M41L/L210W/T215Y mutant gene by phenosense assay; assay type: functional, organism-based; details: Human immunodeficiency virus 1, isolate 201; summary of the method: as §3
[19] = system: Human immunodeficiency virus 1; assay: Antiviral activity against HIV1 isolate 211 harboring reverse transcriptase D67N/K70R/T215F/K219E/M184V mutant gene by phenosense assay; assay type: functional, organism-based; details: Human immunodeficiency virus 1, isolate 211
Summary of the method: (§4)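 PhenoSense HIV recombinant virus assay: patient-derived HIV-1 with major NRTI resistance mutations tested against increasing drug concentrations to give inhibition curves. EC50 is the concentration giving 50% inhibition. Fold change is the test recombinant EC50 divided by the EC50 of a drug-sensitive wild-type reference virus. Panel of 30 NRTI-resistant isolates plus two wild-type viruses.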

[20] = system: Human immunodeficiency virus 1; assay: Antiviral activity against HIV1 isolate 212 harboring reverse transcriptase L210W/T215Y mutant gene by phenosense assay; assay type: functional, organism-based; details: Human immunodeficiency virus 1, isolate 212; summary of the method: as §4
[21] = system: Human immunodeficiency virus 1; assay: Antiviral activity against HIV1 isolate 217 harboring reverse transcriptase D67N/K70E/M184V mutant gene by phenosense assay; assay type: functional, organism-based; details: Human immunodeficiency virus 1, isolate 217; summary of the method: as §4
[22] = system: Human immunodeficiency virus 1; assay: Antiviral activity against HIV1 isolate 061 harboring reverse transcriptase M41L/D67N/K70R/M184V/L210W/T215Y/K219E mutant gene by phenosense assay relative to wild type; assay type: functional; summary of the method: as §3
[23] = system: Human immunodeficiency virus 1; assay: Antiviral activity against HIV1 isolate 067 harboring reverse transcriptase A62V/D67G/T69SVG/V75I/T215I mutant gene by phenosense assay relative to wild type; assay type: functional; summary of the method: as §3
[24] = system: Human immunodeficiency virus 1; assay: Antiviral activity against HIV1 isolate 071 harboring reverse transcriptase 65R/S68N/184V mutant gene by phenosense assay relative to wild type; assay type: functional; summary of the method: as §3
[25] = system: Human immunodeficiency virus 1; assay: Antiviral activity against HIV1 isolate 153 harboring reverse transcriptase L74V mutant gene by phenosense assay relative to wild type; assay type: functional; summary of the method: as §3
[26] = system: Human immunodeficiency virus 1; assay: Antiviral activity against HIV1 isolate 166 harboring reverse transcriptase L74V mutant gene obtained as site-directed mutant of NL4-3 by phenosense assay relative to wild type; assay type: functional; summary of the method: as §3
[27] = system: Human immunodeficiency virus 1; assay: Antiviral activity against HIV1 isolate 192 harboring reverse transcriptase M41L/T215Y mutant gene by phenosense assay relative to wild type; assay type: functional; summary of the method: as §3
[28] = system: Human immunodeficiency virus 1; assay: Antiviral activity against HIV1 isolate 194 harboring reverse transcriptase M41L/T215Y/M184V mutant gene by phenosense assay relative to wild type; assay type: functional; summary of the method: as §3
[29] = system: Human immunodeficiency virus 1; assay: Antiviral activity against HIV1 isolate 200 harboring reverse transcriptase M41L/L210W/T215Y mutant gene by phenosense assay relative to wild type; assay type: functional; summary of the method: as §3
[30] = system: Human immunodeficiency virus 1; assay: Antiviral activity against HIV1 isolate 204 harboring reverse transcriptase M41L/L210W/T215Y/M184V mutant gene by phenosense assay relative to wild type; assay type: functional; summary of the method: as §4
[31] = system: Human immunodeficiency virus 1; assay: Antiviral activity against HIV1 isolate 212 harboring reverse transcriptase L210W/T215Y mutant gene by phenosense assay relative to wild type; assay type: functional; summary of the method: as §4

Question: `C[C@H](Cn1cnc2c(N)ncnc21)OCP(=O)(O)O` [TENOFOVIR ANHYDROUS] was tested. Which pEC50 [1] did it give?
Answer: 6.52

Question: What about the pEC50 [2] of the same compound?
Answer: < 5.07

Question: What about the pEC50 [3] of the same compound?
Answer: < 5.19

Question: And the pEC50 [4]?
Answer: < 5.10

Question: What about the pEC50 [5] of the same compound?
Answer: 6.00

Question: And the pEC50 [6]?
Answer: 6.21

Question: What about the pEC50 [7] of the same compound?
Answer: 6.19

Question: And the pEC50 [8]?
Answer: 5.77

Question: And the pEC50 [9]?
Answer: 6.03

Question: And the pEC50 [10]?
Answer: 6.32

Question: And the pEC50 [11]?
Answer: 6.64

Question: And the pEC50 [12]?
Answer: 5.77

Question: What about the pEC50 [13] of the same compound?
Answer: 5.96

Question: And the pEC50 [14]?
Answer: 6.27

Question: And the pEC50 [15]?
Answer: 5.80

Question: What about the pEC50 [16] of the same compound?
Answer: 5.74

Question: What about the pEC50 [17] of the same compound?
Answer: 6.21

Question: What about the pEC50 [18] of the same compound?
Answer: 5.64

Question: And the pEC50 [19]?
Answer: 6.15

Question: And the pEC50 [20]?
Answer: 6.00

Question: What about the pEC50 [21] of the same compound?
Answer: 6.30

Question: And the “fold change (FC)” value [22]?
Answer: 2.2

Question: And the “fold change (FC)” value [23]?
Answer: 22

Question: What about the “fold change (FC)” value [24] of the same compound?
Answer: 1.2

Question: What about the “fold change (FC)” value [25] of the same compound?
Answer: 0.62

Question: What about the “fold change (FC)” value [26] of the same compound?
Answer: 0.69

Question: And the “fold change (FC)” value [27]?
Answer: 1.8

Question: And the “fold change (FC)” value [28]?
Answer: 1.3

Question: And the “fold change (FC)” value [29]?
Answer: 2.8

Question: What about the “fold change (FC)” value [30] of the same compound?
Answer: 1

Question: And the “fold change (FC)” value [31]?
Answer: 1.3
